# Assay results reported in publication PMC3475454 (Bioscience Reports, 2012).
# pIC50: −log10 of the molar value.
# Legend:
# firefly luciferase [1] = target: T1, firefly luciferase (Photinus pyralis, UniProt P08659); assay: Firefly luciferase activity assay in cell lysates, compound added to lysate; assay type: biochemical; details: for pIC50: IC50 for firefly luciferase inhibition
# Renilla luciferase = Renilla luciferase (Renilla reniformis, UniProt P27652); assay: Renilla luciferase activity assay in cell lysates; assay type: biochemical; details: 20 μM added to lysates of Hepa1c1c7, 70.4 and 55.1c cells
# Chain of Renilla luciferase (P27652 whole entry): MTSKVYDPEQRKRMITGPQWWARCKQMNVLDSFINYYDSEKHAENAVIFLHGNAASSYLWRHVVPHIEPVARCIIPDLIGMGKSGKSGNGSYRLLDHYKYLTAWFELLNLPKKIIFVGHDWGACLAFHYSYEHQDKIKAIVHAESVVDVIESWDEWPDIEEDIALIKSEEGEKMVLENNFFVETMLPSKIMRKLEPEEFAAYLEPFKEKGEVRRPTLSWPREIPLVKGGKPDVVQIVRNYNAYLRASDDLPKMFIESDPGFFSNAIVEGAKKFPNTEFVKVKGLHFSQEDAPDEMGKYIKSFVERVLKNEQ
# How it was run: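 Hepa1c1c7, 70.4 and 55.1c cells were transfected with CMV-driven Renilla luciferase plasmid. After 24 h, cells were lysed in passive lysis buffer. 20 μM test compound (1% v/v of 2 mM DMSO stock) was added to the lysate 5 min before reading. Luminescence was read for 10 s; n=3 and 4.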
# Gaussia luciferase = Gaussia luciferase activity assay in cell culture supernatant; assay type: biochemical; details: 20 μM, Hepa1c1c7, 70.4 and 55.1c cells
# How it was run: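 Hepa1c1c7, 70.4 and 55.1c cells were transfected by Lipofectamine 2000 with an AP-1-responsive Gaussia luciferase vector. After 24 h, culture supernatant was taken. 20 μM test compound (1% v/v of 2 mM DMSO solution) was added 5 min before reading. Luminescence was read for 10 s; n=3 and 4.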
# firefly luciferase [2] = target: T1, firefly luciferase; assay: Firefly luciferase reporter; assay type: cell-based; details: 20 μM; for Firefly luciferase inhibition in cells: stably transfected cell lines
# How it was run: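 Stably STF-transfected 70.4- and 55.1c-derived mouse hepatoma clones, with G418 removed at plating, were exposed in culture to 20 μM test compound (0.1% DMSO) for 1 h or 24 h. Cells were lysed in passive lysis buffer. Signal was normalised to Alamar Blue vitality and expressed as % untreated; n=3 and 4.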
# firefly luciferase [3] = target: T1, firefly luciferase; assay: Monitoring of firefly luciferase in living cells with D-luciferin-ethylester; assay type: cell-based; details: 20 μM, 30 min pre-incubation, 70.4 K15 and 55.1c K65 cells
# How it was run: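 Living 70.4 K15 and 55.1c K65 cells stably expressing firefly luciferase were pre-incubated for 30 min in medium with 20 μM test compound (37°C, 5% CO2) and then washed with PBS. After 5 min, signal was read on a plate reader over 4 min or on a CCD camera over 8 min; n=4.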
# [4] = test system: β-catenin target genes Axin2 and Gpr49; assay: Real-time RT-PCR of β-catenin target genes; assay type: cell-based, mouse; details: 20 μM, 24 h
# firefly luciferase [5] = target: T1, firefly luciferase; assay: Inhibition of pure commercially available firefly luciferase; assay type: biochemical; details: 10 μM, different enzyme concentrations
# How it was run: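 Purified commercial firefly luciferase was prepared as a stock of 1 mg/ml in luciferase assay buffer lacking ATP and D-luciferin, supplemented with 0.1% BSA. Several enzyme concentrations were assayed with 10 μM test compound. Values are means of two experiments.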
# firefly luciferase [6] = details: cited from earlier work
# Ultra-Glo luciferase = target: T2, Ultra-Glo luciferase (Photuris pensylvanica, UniProt Q27757); details: ref Promega Corporation web page; cited from earlier work
# T2 sequence (Q27757 1-545): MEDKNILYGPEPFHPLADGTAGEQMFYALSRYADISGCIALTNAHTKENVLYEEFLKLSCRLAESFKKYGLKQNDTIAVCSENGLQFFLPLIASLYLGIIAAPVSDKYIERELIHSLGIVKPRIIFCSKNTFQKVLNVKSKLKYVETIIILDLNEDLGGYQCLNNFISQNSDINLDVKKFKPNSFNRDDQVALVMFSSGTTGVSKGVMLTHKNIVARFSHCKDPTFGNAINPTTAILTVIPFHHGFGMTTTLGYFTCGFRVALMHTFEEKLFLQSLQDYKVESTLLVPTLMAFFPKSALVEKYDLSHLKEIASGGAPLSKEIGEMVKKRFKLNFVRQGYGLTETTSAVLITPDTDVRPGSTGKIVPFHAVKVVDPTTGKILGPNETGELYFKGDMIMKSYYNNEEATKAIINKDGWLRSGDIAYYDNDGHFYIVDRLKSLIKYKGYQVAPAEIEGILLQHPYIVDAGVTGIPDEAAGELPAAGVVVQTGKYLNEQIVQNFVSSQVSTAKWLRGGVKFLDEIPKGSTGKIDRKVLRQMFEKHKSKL
# T1 sequence (P08659 whole entry): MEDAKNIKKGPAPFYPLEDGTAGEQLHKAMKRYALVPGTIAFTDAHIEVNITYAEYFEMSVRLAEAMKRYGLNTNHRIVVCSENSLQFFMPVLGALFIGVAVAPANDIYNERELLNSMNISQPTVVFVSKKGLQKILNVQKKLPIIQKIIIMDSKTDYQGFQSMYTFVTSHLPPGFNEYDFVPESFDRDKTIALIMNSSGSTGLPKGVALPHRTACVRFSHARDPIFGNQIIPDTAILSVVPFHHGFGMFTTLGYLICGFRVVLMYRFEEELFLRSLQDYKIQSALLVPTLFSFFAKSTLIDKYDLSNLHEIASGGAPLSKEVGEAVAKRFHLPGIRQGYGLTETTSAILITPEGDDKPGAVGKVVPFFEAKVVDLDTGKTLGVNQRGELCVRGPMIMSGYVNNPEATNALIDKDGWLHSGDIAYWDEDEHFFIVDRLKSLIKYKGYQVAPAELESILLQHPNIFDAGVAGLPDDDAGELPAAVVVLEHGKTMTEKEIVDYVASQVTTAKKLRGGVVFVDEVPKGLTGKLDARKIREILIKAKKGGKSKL
structure (smiles),measurement,setting,value
"COc1ccc(/C=C/c2ccccc2F)cc1 [NFκBAI4, (E)-2-fluoro-4′-methoxystilbene]",Decay of the luminescence signal,"firefly luciferase [1]; 1 μM, coenzyme A-free buffer, 9 min, compared with untreated lysate",somewhat less pronounced
same,Quenching of remnant firefly signal by Renilla buffer,firefly luciferase [1]; 20 μM added to Renilla buffer,further improved
same,Inhibition of firefly luciferase signals,"firefly luciferase [1]; 20 μM added to lysates of untreated transiently transfected Hepa1c1c7, 70.4 and 55.1c cells",strongly inhibited
same,pIC50,firefly luciferase [1]; lysate of 55.1cSTF K53 cells,6.02
same,pIC50,firefly luciferase [1]; lysate of 55.1cSTF K65 cells,5.85
same,pIC50,firefly luciferase [1]; lysate of 70.4STF K15 cells,6.07
same,pIC50,firefly luciferase [1]; lysate of 70.4STF K31 cells,6.06
same,pIC50,"firefly luciferase [1]; reaction buffer without coenzyme A, results not shown",~6.00
same,Mechanism of inhibition with respect to ATP and D-luciferin,"firefly luciferase [1]; varied ATP and D-luciferin, mixed hyperbolic fit",non-competitive
same,Effect on Renilla luciferase,Renilla luciferase,not affected
same,Effect on Gaussia luciferase,Gaussia luciferase,not affected
same,Duration of firefly luciferase inhibition in living cells,firefly luciferase [2],> 24 h
same,Firefly luciferase inhibition in cells,firefly luciferase [2]; 1 h incubation,strongly inhibited
same,Luminescence of STF firefly luciferase reporter,"firefly luciferase [2]; 24 h, transiently transfected Hepa1c1c7, 70.4 and 55.1c cells",strong decrease of luminescence
same,Firefly luciferase inhibition in cells,firefly luciferase [2]; 24 h incubation,still pronounced
same,Firefly luciferase inhibition in cells,firefly luciferase [2]; 48 h incubation,"still visible in 70.4-derived, but not in 55.1c-derived, cell lines"
same,Firefly luciferase activity in living cells,firefly luciferase [3],effectively inhibits
same,mRNA levels of Axin2 and Gpr49,[4],not accompanied by a decrease in mRNA levels
same,Inhibition of pure firefly luciferase,firefly luciferase [5],also inhibited
"Oc1ccc(/C=C/c2cc(O)cc(O)c2)cc1 [Resveratrol, 3,5,4′-trihydroxy-trans-stilbene]",Firefly luciferase inhibition in cells,firefly luciferase [2]; 1 h incubation,weaker
same,Firefly luciferase inhibition in cells,firefly luciferase [2]; 24 h incubation,disappeared in all cell lines
same,Mechanism of inhibition with respect to ATP and D-luciferin,firefly luciferase [6],non-competitive
same,Resistance of Ultra-Glo luciferase against inhibition,Ultra-Glo luciferase,more resistant
Cc1cccc(/C=C/c2ccccc2)n1 [SIB-1893],Efficacy of firefly luciferase inhibition,firefly luciferase [6]; compared with NFκBAI4,somewhat lower efficacy
